Assays:
[1] = Apparent oral clearance in human at 400 mg, po administered with 400 mg ketoconazole after 7 days; assay type: ADME, organism-based; details: in vivo
Procedure, shortened: (§1)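 Crossover in healthy adults: single fasted oral 400 mg dose, alone or 1 h after oral ketoconazole 400 mg, with a 1-week washout. Plasma drawn predose through 24 h and assayed by LC-MS/MS. λz from log-linear terminal-phase regression; t1/2 = 0.693/λz; CL/F = dose/AUC0-∞; Vz/F = dose/(λz × AUC0-∞). Nominal times used.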

[2] = Cmax in human plasma at 400 mg, po administered with 400 mg ketoconazole after 7 days; assay type: ADME, organism-based; parameters: dose 400 mg, route oral
Procedure, shortened: (§2)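 Fasted healthy adults got a single oral 400 mg dose, alone or 1 h after ketoconazole 400 mg orally, in crossover periods separated by 1 week. Blood taken predose and at 0.5, 1, 1.5, 2, 3, 4, 6, 8, 12, 16, 24 h; analytes measured by validated LC-MS/MS. Cmax and tmax read from the profiles; tmax ranks compared by ANOVA.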

[3] = tested on: Homo sapiens; test: Apparent oral clearance in human assessed as VP 44469 at 400 mg, po after 24 hrs; assay type: ADME, organism-based; details: in vivo; procedure, shortened: as §1
[4] = tested on: Homo sapiens; test: Renal clearance in human assessed as VP 44469 at 400 mg, po after 24 hrs; assay type: ADME, organism-based, Kidney; details: in vivo
Procedure, shortened: (§3)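 24-h urine collected from the first void after the oral 400 mg dose, given alone or 1 h after ketoconazole 400 mg, in a crossover of healthy adults. Amount excreted (Ae) measured by LC-MS/MS after solid-phase extraction. Renal clearance = Ae/AUC0-24 from plasma sampled over 24 h.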

[5] = tested on: Homo sapiens; test: Drug excretion in human assessed as VP 44469 at 400 mg, po after 24 hrs; assay type: ADME, organism-based; details: in vivo; procedure, shortened: as §3
[6] = tested on: Homo sapiens; test: Toxicity in human assessed as dysgeusia at 400 mg, po after 24 hrs; assay type: organism-based; details: in vivo
Procedure, shortened: (§4)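 Healthy volunteers (20 enrolled) given single oral 400 mg doses, with or without oral ketoconazole 400 mg 1 h before, in crossover with a 1-week washout. The investigator recorded all adverse events, grading severity and drug relatedness. Clinical labs ran the day before and after dosing, ECGs predose and at 2 and 4 h, and liver tests at the day-15 follow-up.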

[7] = tested on: Homo sapiens; test: Drug excretion in human at 400 mg, po administered with 400 mg ketoconazole […]; assay type: ADME, organism-based; details: in vivo; procedure, shortened: as §3
[8] = AUC (0 to t) in human at 400 mg, po administered with 400 mg ketoconazole after 7 days; assay type: ADME, organism-based; details: plasma
Procedure, shortened: (§5)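 Healthy adults (n = 20) in a two-sequence crossover with a 1-week washout. Single oral 400 mg dose after overnight fast, 4 h post-dose fast; ketoconazole 400 mg oral given 1 h before in the combination period. Plasma sampled predose and 0.5–24 h; validated LC-MS/MS after solid-phase extraction (5–1,000 ng/ml). AUC0-t by log-linear trapezoidal method; AUC0-∞ = AUC0-t + Clast/λz.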

[9] = tested on: Homo sapiens; test: Toxicity in human assessed as headache at 400 mg, po administered with 400 mg ketoconazole after 7 days; assay type: organism-based; details: in vivo, 168 h; procedure, shortened: as §4
[10] = tested on: Homo sapiens; test: Toxicity in human assessed as dysgeusia at 400 mg, po administered with 400 mg ketoconazole after 7 days; assay type: organism-based; details: in vivo, 168 h; procedure, shortened: as §4
[11] = Terminal elimination half-life in human at 400 mg, po after 24 hrs; assay type: ADME, organism-based; details: in vivo; procedure, shortened: as §1
[12] = AUC (0 to infinity) in human at 400 mg, po administered with 400 mg ketoconazole after 7 days; assay type: ADME, organism-based; parameters: dose 400 mg, time infinity, route oral; details: plasma; procedure, shortened: as §5
[13] = tested on: Homo sapiens; test: Toxicity in human assessed as adverse event at 400 mg, po after 24 hrs; assay type: organism-based; details: in vivo; procedure, shortened: as §4
[14] = tested on: Homo sapiens; test: Renal clearance in human assessed as VP 44469 at 400 mg, po administered with 400 mg ketoconazole […]; assay type: ADME, organism-based, Kidney; details: in vivo
[15] = tested on: Homo sapiens; test: AUC (0 to t) in human assessed as VP 44469 at 400 mg, po after 24 hrs; assay type: ADME, organism-based, Plasma; parameters: dose 400 mg, time < 24 hr, route oral; details: in vivo; procedure, shortened: as §5
[16] = Tmax in human plasma at 400 mg, po administered with 400 mg ketoconazole after 7 days; assay type: ADME, organism-based; procedure, shortened: as §2
[17] = tested on: Homo sapiens; test: AUC (0 to t) in human assessed as VP 44469 at 400 mg, po administered with 400 mg ketoconazole after 7 days; assay type: ADME, organism-based, Plasma; details: in vivo, 168 h; procedure, shortened: as §5
[18] = AUC (0 to t) in human at 400 mg, po after 24 hrs; assay type: ADME, organism-based; parameters: time < 24 hr, dose 400 mg, route oral; details: plasma; procedure, shortened: as §5
[19] = tested on: Homo sapiens; test: Tmax in human plasma assessed as VP 44469 at 400 mg, po after 24 hrs; assay type: ADME, organism-based; details: in vivo; procedure, shortened: as §2
[20] = Apparent oral clearance in human at 400 mg, po after 24 hrs; assay type: ADME, organism-based; details: in vivo; procedure, shortened: as §1
[21] = tested on: Homo sapiens; test: Volume of distribution with respect to oral bioavailability in human assessed as VP 44469 at 400 mg, po administered with 400 mg ketoconazole after 7 days; assay type: ADME, organism-based; details: in vivo, 168 h; procedure, shortened: as §1
[22] = tested on: Homo sapiens; test: Cmax in human plasma assessed as VP 44469 at 400 mg, po after 24 hrs; assay type: ADME, organism-based; parameters: dose 400 mg, route oral; details: in vivo; procedure, shortened: as §2
[23] = tested on: Homo sapiens; test: AUC (0 to infinity) in human assessed as VP 44469 at 400 mg, po administered with 400 mg ketoconazole after 7 days; assay type: ADME, organism-based, Plasma; parameters: dose 400 mg, route oral, time infinity; details: in vivo, 168 h; procedure, shortened: as §5
[24] = tested on: Homo sapiens; test: Terminal elimination half-life in human assessed as VP 44469 at 400 mg, po administered with 400 mg ketoconazole after 7 days; assay type: ADME, organism-based; details: in vivo, 168 h; procedure, shortened: as §1
[25] = Terminal elimination half-life in human at 400 mg, po administered with 400 mg ketoconazole after 7 days; assay type: ADME, organism-based; details: in vivo; procedure, shortened: as §1
[26] = AUC (0 to infinity) in human at 400 mg, po after 24 hrs; assay type: ADME, organism-based; parameters: dose 400 mg, route oral, time infinity; details: plasma; procedure, shortened: as §5
[27] = tested on: Homo sapiens; test: Drug excretion in human assessed as VP 44469 at 400 mg, po administered with 400 mg ketoconazole […]; assay type: ADME, organism-based; details: in vivo
[28] = tested on: Homo sapiens; test: Apparent oral clearance in human assessed as VP 44469 at 400 mg, po administered with 400 mg ketoconazole after 7 days; assay type: ADME, organism-based; details: in vivo, 168 h; procedure, shortened: as §1
[29] = Volume of distribution with respect to oral bioavailability in human at 400 mg, po after 24 hrs; assay type: ADME, organism-based; details: in vivo, read-out: Vss/F; procedure, shortened: as §1
[30] = tested on: Homo sapiens; test: Tmax in human plasma assessed as VP 44469 at 400 mg, po administered with 400 mg ketoconazole after 7 days; assay type: ADME, organism-based; details: in vivo, 168 h; procedure, shortened: as §2
[31] = tested on: Homo sapiens; test: AUC (0 to infinity) in human assessed as VP 44469 at 400 mg, po after 24 hrs; assay type: ADME, organism-based, Plasma; parameters: dose 400 mg, time infinity, route oral; details: in vivo; procedure, shortened: as §5
[32] = tested on: Homo sapiens; test: Toxicity in human assessed as adverse event at 400 mg, po administered with 400 mg ketoconazole after 7 days; assay type: organism-based; details: in vivo, 168 h; procedure, shortened: as §4
[33] = tested on: Homo sapiens; test: Terminal elimination half-life in human assessed as VP 44469 at 400 mg, po after 24 hrs; assay type: ADME, organism-based; details: in vivo; procedure, shortened: as §1
[34] = Tmax in human plasma at 400 mg, po after 24 hrs; assay type: ADME, organism-based; procedure, shortened: as §2
[35] = Renal clearance in human at 400 mg, po administered with 400 mg ketoconazole after 7 days; assay type: ADME, organism-based, Kidney; details: in vivo; procedure, shortened: as §3
[36] = tested on: Homo sapiens; test: Drug excretion in human at 400 mg, po after 24 hrs; assay type: ADME, organism-based; details: in vivo; procedure, shortened: as §3
[37] = tested on: Homo sapiens; test: Volume of distribution with respect to oral bioavailability in human assessed as VP 44469 at 400 mg, po after 24 hrs; assay type: ADME, organism-based; details: in vivo; procedure, shortened: as §1
[38] = Volume of distribution with respect to oral bioavailability in human at 400 mg, po administered with 400 mg ketoconazole after 7 days; assay type: ADME, organism-based; details: in vivo, read-out: Vss/F; procedure, shortened: as §1
[39] = Cmax in human plasma at 400 mg, po after 24 hrs; assay type: ADME, organism-based; parameters: dose 400 mg, route oral; procedure, shortened: as §2
[40] = tested on: Homo sapiens; test: Cmax in human plasma assessed as VP 44469 at 400 mg, po administered with 400 mg ketoconazole after 7 days; assay type: ADME, organism-based; parameters: dose 400 mg, route oral; details: in vivo, 168 h; procedure, shortened: as §2

CC(C)Nc1nc2cc(Cl)c(Cl)cc2n1[C@H]1O[C@@H](CO)[C@H](O)[C@@H]1O [MARIBAVIR]
CL/F [1]: 38.7 mL/min
Cmax [2]: 21800 ng/mL
CL/F [3]: 23.8 L/h
CL_renal [4]: 7637 mL/h
Activity [5]: 110 mg
Activity [6]: 47%
Activity [7]: 9.86 mg
AUC(0-t) at 168 h [8]: 173 µg·h/mL
Activity [9]: 10%
Activity [10]: 35%
half-life [11]: 5.73 h
AUC(0-inf) [12]: 194 µg·h/mL
Activity [13]: 47%
CL_renal [14]: 6876 mL/h
AUC [15]: 15.6 µg·h/mL
Tmax [16]: 1.9 h
AUC [17]: 14.7 µg·h/mL
AUC(0-t) at 24 h [18]: 119 µg·h/mL
Tmax [19]: 2.5 h
CL/F [20]: 59.3 mL/min
Vz/F [21]: 342 L
Cmax [22]: 1600 ng/mL
AUC [23]: 20.5 µg·h/mL
t1/2 [24]: 11.8 h
half-life [25]: 6.88 h
AUC(0-inf) [26]: 126 µg·h/mL
Activity [27]: 95 mg
CL/F [28]: 21.1 L/h
Vd/F [29]: 27.5 L
Tmax [30]: 5.5 h
AUC [31]: 17.4 µg·h/mL
Activity [32]: 45%
t1/2 [33]: 6.83 h
Tmax [34]: 1.7 h
CL renal at 168 h [35]: 0.953 mL/min
Activity [36]: 4.12 mg
Vss/F [37]: 235 L
Vd/F [38]: 21.6 L
Cmax [39]: 19800 ng/mL
Cmax [40]: 1000 ng/mL
